Results: ChEMBL document CHEMBL4364322, “Protective effect of piceatannol and bioactive stilbene derivatives against hypoxia-induced toxicity in H9c2 cardiomyocytes and structural elucidation as 5-LOX inhibitors” (Eur J Med Chem, 2019)
Values belong to the compound of their own block, whether it stands above or below them. Active and inactive are the calls of the source. The calls are words filed in the database; no cut-off is given here.

Assays:
[1] = test system: H9c2; assay: Cytoprotective activity against hypoxia-induced toxicity rat H9c2 cells assessed as increase in cell viability at 80 nM preincubated for 18 hrs followed by incubated in hypoxia for 48 hrs by MTT assay; format: functional
Summary of the method: (§1)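 10^4 H9c2 cells were seeded and grown 24 h at 37 °C. Compound (80 nM–20 µM) was added either 18 h before or just before 48 h hypoxia in a sealed humidified chamber (5% CO2, 95% N2). Viability was measured by MTT for about 2 h, with formazan dissolved in HCl/isopropanol and read at 570 nm. Results are % of corresponding control, triplicates.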

[2] = target: T1, Polyunsaturated fatty acid 5-lipoxygenase (Homo sapiens, UniProt P09917); assay: Inhibition of human 5-LOX expressed in Escherichia coli BL21 using arachidonic acid as substrate preincubated for 15 mins followed by substrate addition by HPLC analysis
T1 sequence (P09917 whole entry): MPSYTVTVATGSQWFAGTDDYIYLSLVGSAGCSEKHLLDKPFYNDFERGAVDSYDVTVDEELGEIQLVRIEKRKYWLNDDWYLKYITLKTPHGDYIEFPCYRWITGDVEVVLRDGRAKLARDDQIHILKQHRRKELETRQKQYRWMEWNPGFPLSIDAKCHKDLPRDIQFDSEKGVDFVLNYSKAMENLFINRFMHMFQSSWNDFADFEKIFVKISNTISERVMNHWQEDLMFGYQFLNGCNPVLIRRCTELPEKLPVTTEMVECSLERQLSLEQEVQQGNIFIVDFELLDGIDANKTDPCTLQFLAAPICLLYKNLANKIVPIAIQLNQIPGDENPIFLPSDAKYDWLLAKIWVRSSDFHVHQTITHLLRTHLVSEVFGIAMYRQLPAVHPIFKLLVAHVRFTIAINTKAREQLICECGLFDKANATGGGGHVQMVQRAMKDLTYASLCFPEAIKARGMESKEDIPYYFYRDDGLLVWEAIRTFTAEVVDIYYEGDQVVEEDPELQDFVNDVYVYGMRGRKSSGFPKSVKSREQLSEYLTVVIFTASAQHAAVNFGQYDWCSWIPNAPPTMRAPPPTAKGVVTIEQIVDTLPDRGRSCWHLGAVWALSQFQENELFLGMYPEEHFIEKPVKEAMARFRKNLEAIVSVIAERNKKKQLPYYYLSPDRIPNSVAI
Summary of the method: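 Human recombinant 5-LOX was expressed in E. coli BL21 (pT3-5LO) and purified. Enzyme (0.5 µg) in PBS/EDTA was preincubated with compound 15 min at 4 °C, then warmed 30 s at 37 °C. The reaction was started with 2 mM CaCl2 plus 20 µM arachidonic acid and run 10 min at 37 °C. Products were analysed by HPLC.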

[3] = target: T1, Polyunsaturated fatty acid 5-lipoxygenase; assay: Inhibition of 5-LOX in human PMNL cells assessed as A23187-stimulated LTB4 production preincubated for 15 mins followed by A23187 addition and measured after 10 mins by HPLC analysis; format: cell-based
Summary of the method: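 Human PMNL (5×10^6 in 1 ml PBS with 1 mg/ml glucose and 1 mM CaCl2) were preincubated with compound 15 min at 37 °C. 2.5 µM A23187 was added for 10 min at 37 °C, and the reaction was stopped with methanol. 5-LOX products were analysed by HPLC.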

[4] = test system: H9c2; assay: Cytoprotective activity against hypoxia-induced apoptosis in rat H9c2 cells assessed as early apoptotic cells at 2 uM preincubated for 18 hrs followed by incubated in hypoxia for 48 hrs by annexin V based flow cytometry; format: functional, cell-based
Summary of the method: (§2)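 H9c2 cells were pretreated 18 h at 2 µM, then grown under normoxia or hypoxia. Apoptotic cells were detected by flow cytometry with fluorescein-annexin V staining. The read-out is % annexin V-positive cells.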

[5] = test system: H9c2; assay: Cytoprotective activity against hypoxia-induced toxicity rat H9c2 cells assessed as increase in cell viability at 80 nM to 7 uM preincubated for 18 hrs followed by incubated in hypoxia for 48 hrs by MTT assay; format: functional; summary of the method: as §1
[6] = test system: H9c2; assay: Cytoprotective activity against hypoxia-induced toxicity rat H9c2 cells assessed as increase in cell viability at 80 nM to 7 uM incubated for 18 hrs in hypoxia measured after 48 hrs by MTT assay; format: functional; summary of the method: as §1
[7] = test system: H9c2; assay: Antioxidant activity in rat H9c2 cells assessed as reduction in hypoxia-induced NO release at 80 nM to 2 uM preincubated for 18 hrs followed by incubated in hypoxia for 48 hrs by griess assay; format: functional, cell-based
Summary of the method: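 10^4 H9c2 cells were pretreated 18 h at 37 °C with 80 nM or 2 µM, then held 48 h in a hypoxic chamber. Supernatant nitrite was measured with Griess reagent (0.5% sulfanilamide, 2.5% H3PO4, 0.05% naphthylethylene diamine) for 10 min at RT. Absorbance was read at 550 nm against a sodium nitrite standard curve.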

[8] = test system: H9c2; assay: Antioxidant activity in rat H9c2 cells assessed as reduction in hypoxia-induced lipid peroxidation by measuring TBARS level preincubated for 18 hrs followed by incubated in hypoxia for 48 hrs by spectrophotometry; format: functional, cell-based
Summary of the method: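 10^4 H9c2 cells were pretreated 18 h with 80 nM or 2 µM, then held 48 h under hypoxia. Cells were lysed in modified RIPA buffer. Lysates were mixed with 20% acetic acid (pH 3.5) and 0.78% thiobarbituric acid, heated at 95 °C for 45 min, and centrifuged. A532 was read and expressed as TBARS per µg protein. Triplicate measurements, duplicate experiments.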

[9] = test system: H9c2; assay: Antioxidant activity in rat H9c2 cells assessed as increase in hypoxia-induced reduction of MnSOD expression at 2 uM preincubated for 18 hrs followed by incubated in hypoxia for 48 hrs by Western blot analysis; format: functional, cell-based
Summary of the method: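 H9c2 cells were pretreated 18 h at 80 nM or 2 µM, then held 48 h under hypoxia. Lysates were made in RIPA buffer with protease inhibitors and DTT, and 80 µg protein was run on 12% SDS-PAGE. Blots were probed overnight at 4 °C with anti-MnSOD, with GAPDH as internal standard. Detection was by ECL and bands were quantified by densitometry.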

[10] = test system: H9c2; assay: Antioxidant activity in rat H9c2 cells assessed as hypoxia-induced RO production at 2 uM preincubated for 18 hrs followed by incubated in hypoxia for 48 hrs by DCFH-DA staining-based flow cytometric analysis( Rvb = 45 %); format: functional
[11] = test system: H9c2; assay: Cytoprotective activity against hypoxia-induced toxicity rat H9c2 cells assessed as cell death at 20 uM incubated for 18 hrs in hypoxia measured after 48 hrs by MTT assay
[12] = test system: H9c2; assay: Cytoprotective activity against hypoxia-induced toxicity rat H9c2 cells assessed as cell death at 20 uM preincubated for 18 hrs followed by incubated in hypoxia for 48 hrs by MTT assay
[13] = test system: H9c2; assay: Cytoprotective activity against hypoxia-induced apoptosis in rat H9c2 cells assessed as early apoptotic cells at 2 uM preincubated for 18 hrs followed by incubated in hypoxia for 48 hrs by annexin V based flow cytometry (reference value: 60 %); format: functional; summary of the method: as §2
[14] = target: T2, Polyunsaturated fatty acid 5-lipoxygenase (Homo sapiens) (UniProt P09917); assay: Residual activity of human 5-LOX expressed in Escherichia coli BL21 using arachidonic acid as substrate at 10 uM preincubated for 15 mins followed by substrate addition by HPLC analysis relative to control
T2 sequence (whole entry): T1 sequence (P09917 whole entry)

Compound: COc1cc(/C=C/c2ccc(OC)c(O)c2)cc(OC)c1
Activity [1]: 25 - 35%
IC50 [2]: 5490 nM
IC50 [3]: 5480 nM

Compound: CC(c1cc2ccccc2s1)N(O)C(N)=O (configuration not stated)
Activity [4]: inactive

Compound: Oc1cc(O)cc(/C=C/c2ccc(O)c(O)c2)c1 [PICEATANNOL]
Activity [5]: Active
Activity [6]: Active
Activity [7]: Active
Activity [8]: Dose-dependent effect
Activity [9]: Active
Activity [10]: 38%
IC50 [2]: 1100 nM
IC50 [3]: 240 nM
Activity [4]: inactive
cell death [11]: 80%
cell death [12]: 80%

Compound: COc1ccc(/C=C/c2cc(OC)cc(OC)c2)cc1 [TRISMETHOXYRESVERATROL]
Activity [1]: 25 - 35%
IC50 [2]: 3620 nM
IC50 [3]: 760 nM

Now from value to compound, other results behind:

IC50 [2]: 780 nM
IC50 [3]: 70 nM
Compound: COc1cc(/C=C/c2ccc(O)c(OC)c2)cc(OC)c1
Activity [1]: 25 - 35%

IC50 [2]: 320 nM
IC50 [3]: 50 nM
Compound: COc1cc(/C=C/c2ccc(O)c(O)c2)cc(OC)c1
Activity [1]: 25 - 35%

IC50 [2]: 3910 nM
IC50 [3]: 530 nM
Compound: COc1cc(/C=C/c2ccc(O)cc2)cc(OC)c1 [PTEROSTILBENE]
Activity [1]: 25 - 35%
Activity [13]: 25%

IC50 [3]: 4900 nM
residual activity [14]: 63.4%
Compound: Oc1ccc(/C=C/c2cc(O)cc(O)c2)cc1 [RESVERATROL]
Activity [5]: 95%
Activity [6]: 95%
Activity [7]: Active
Activity [8]: Dose-dependent effect
Activity [9]: Active
cell death [11]: 80%
cell death [12]: 80%
